Measured values from ChEMBL document CHEMBL2203283, “Novel coumarin derivatives bearing N-benzyl pyridinium moiety: potent and dual binding site acetylcholinesterase inhibitors” (Bioorg Med Chem, 2012).
pIC50: −log10 of the molar value. In brackets after ≈: the same amount, converted by molar mass.

Columns and labels:
[1] = Antioxidant activity of compound assessed as ferric reducing antioxidant power; type: functional
Method in brief: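 Modified FRAP assay. Reagent mixed from 300 mM acetate buffer pH 3.6, 10 mM TPTZ in 40 mM HCl, and 20 mM ferric chloride hexahydrate solution. Ascorbic acid and BHT served as references.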

[2] = Selectivity ratio of IC50 for equine serum BuChE to IC50 for electric eel AChE
Method in brief: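 Ellman assay with electric eel AChE and equine serum BuChE, run by the same method. Compounds are diluted in 0.1 M phosphate buffer, pH 8.0, and preincubated 15 min at 25 °C. Substrate is acetylthiocholine iodide with DTNB, read as absorbance rate at 412 nm over 6 min. Five concentrations are tested in triplicate, with IC50 taken graphically. Ratio = IC50(BuChE)/IC50(AChE).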

[3] = target: Cholinesterase (Equus caballus, UniProt P81908); experiment: Inhibition of equine serum BuChE using acetylthiocholine iodide as substrate by Ellman's method
Sequence of Cholinesterase (P81908 whole entry): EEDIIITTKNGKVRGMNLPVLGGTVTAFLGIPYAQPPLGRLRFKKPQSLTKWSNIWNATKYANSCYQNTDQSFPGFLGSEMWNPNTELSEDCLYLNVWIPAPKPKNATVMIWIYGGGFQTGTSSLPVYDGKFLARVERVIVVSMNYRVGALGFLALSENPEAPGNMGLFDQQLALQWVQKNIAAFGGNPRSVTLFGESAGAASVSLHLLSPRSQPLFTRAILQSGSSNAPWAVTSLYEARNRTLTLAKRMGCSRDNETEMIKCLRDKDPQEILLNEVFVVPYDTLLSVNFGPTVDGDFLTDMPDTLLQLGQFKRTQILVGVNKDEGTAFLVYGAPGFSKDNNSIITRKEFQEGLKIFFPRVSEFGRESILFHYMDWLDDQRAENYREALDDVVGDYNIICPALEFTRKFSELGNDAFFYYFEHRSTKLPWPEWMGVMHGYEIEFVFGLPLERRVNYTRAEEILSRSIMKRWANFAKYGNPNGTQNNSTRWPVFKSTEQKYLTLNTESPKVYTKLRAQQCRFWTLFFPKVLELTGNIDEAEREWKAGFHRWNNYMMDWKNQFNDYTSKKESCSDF

[4] = tested on: Radical scavenging activity; experiment: Antioxidant activity of compound assessed as DPPH radical scavenging activity; type: functional
Method in brief: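 DPPH radical scavenging: compounds at five concentrations across a 0–25 range in methanol, mixed with 0.3 mM DPPH ethanol solution and left 30 min in the dark at room temperature. Absorbance read at 518 nm, with a compound-plus-methanol reading blank and a DPPH-plus-methanol negative control. % inhibition = [(A_B−A_A)/A_B]×100; IC50 calculated; ascorbic acid as reference.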

[5] = target: Acetylcholinesterase (Electrophorus electricus, UniProt O42275); experiment: Inhibition of electric eel AChE using acetylthiocholine iodide as substrate by Ellman's method
Sequence of Acetylcholinesterase (O42275 whole entry): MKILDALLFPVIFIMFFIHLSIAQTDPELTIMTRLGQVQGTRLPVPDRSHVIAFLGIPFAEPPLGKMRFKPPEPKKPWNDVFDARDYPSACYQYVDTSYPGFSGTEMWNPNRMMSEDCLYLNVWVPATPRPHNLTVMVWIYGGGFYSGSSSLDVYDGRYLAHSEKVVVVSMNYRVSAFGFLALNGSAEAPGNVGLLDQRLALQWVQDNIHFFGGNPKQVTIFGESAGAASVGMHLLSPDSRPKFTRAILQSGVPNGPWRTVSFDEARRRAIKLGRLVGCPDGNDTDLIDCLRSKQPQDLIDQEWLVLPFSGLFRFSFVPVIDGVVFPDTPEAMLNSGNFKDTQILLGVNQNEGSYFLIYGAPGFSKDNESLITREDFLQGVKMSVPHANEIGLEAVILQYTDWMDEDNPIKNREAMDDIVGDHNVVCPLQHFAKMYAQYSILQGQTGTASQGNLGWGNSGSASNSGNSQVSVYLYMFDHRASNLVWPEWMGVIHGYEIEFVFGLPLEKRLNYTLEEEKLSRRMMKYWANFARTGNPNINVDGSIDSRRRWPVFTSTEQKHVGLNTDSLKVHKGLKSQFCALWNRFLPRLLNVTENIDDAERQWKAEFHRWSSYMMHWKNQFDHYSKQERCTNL

Compound | Activity [1] | Ratio IC50 [2] | pIC50 [3] | IC50 [4] | pIC50 [5]
COc1cccc2cc(C(=O)/C=C/c3cc[n+](Cc4ccc(C)cc4)cc3)c(=O)oc12.[Cl-] | < 150 | 7.4 | 4.57 | > 25 µg/mL | 5.44
COc1cccc2cc(C(=O)/C=C/c3cc[n+](Cc4ccc(F)cc4)cc3)c(=O)oc12.[Cl-] | < 150 | 1.97 | 6.03 | > 25 µg/mL | 6.33
COc1cccc2cc(C(=O)/C=C/c3cc[n+](Cc4c(F)cccc4[N+](=O)[O-])cc3)c(=O)oc12.[Cl-] | < 150 | 2.1 | 6.16 | > 25 µg/mL | 6.48
COc1cccc2cc(C(=O)/C=C/c3cc[n+](Cc4cccc(Cl)c4)cc3)c(=O)oc12.[Cl-] | < 150 | 6.5 | 6.25 | > 25 µg/mL | 7.07
O=C(/C=C/c1cc[n+](Cc2ccc(F)cc2)cc1)c1cc2cc(Br)ccc2oc1=O.[Cl-] | < 150 | 1070 | 6.31 | > 25 µg/mL | 9.34
COc1cccc2cc(C(=O)/C=C/c3cc[n+](Cc4cccc(C#N)c4)cc3)c(=O)oc12.[Br-] | < 150 | 13.1 | 6.00 | > 25 µg/mL | 7.12
O=C(/C=C/c1cc[n+](Cc2ccccc2F)cc1)c1cc2cc(Br)ccc2oc1=O.[Cl-] | < 150 | 4440 | 6.31 | > 25 µg/mL | 9.96
COc1cccc2cc(C(=O)/C=C/c3cc[n+](Cc4ccccc4C)cc3)c(=O)oc12.[Cl-] | < 150 | 2140 | 6.47 | > 25 µg/mL | 9.80
COc1cccc2cc(C(=O)/C=C/c3cc[n+](Cc4ccccc4)cc3)c(=O)oc12.[Cl-] | < 150 | – | – | > 25 µg/mL | –
O=C1O[C@H]([C@@H](O)CO)C(O)=C1O [ASCORBIC ACID] | 1890 | – | – | 3.6 µg/mL (≈ 20.4 µM) | –
COc1cccc2cc(C(=O)/C=C/c3cc[n+](Cc4ccccc4F)cc3)c(=O)oc12.[Br-] | < 150 | 12.6 | 6.48 | > 25 µg/mL | 7.59
COc1cccc2cc(C(=O)/C=C/c3cc[n+](Cc4ccc(Cl)c(Cl)c4)cc3)c(=O)oc12.[Cl-] | < 150 | 13.6 | 5.24 | > 25 µg/mL | 6.36
O=C(/C=C/c1cc[n+](Cc2ccc(F)cc2)cc1)c1cc2ccccc2oc1=O.[Cl-] | < 150 | 1.2 | 6.04 | > 25 µg/mL | 6.12
COc1cccc2cc(C(=O)/C=C/c3cc[n+](Cc4cccc(C)c4)cc3)c(=O)oc12.[Cl-] | < 150 | 14 | 4.95 | > 25 µg/mL | 6.10
O=C(/C=C/c1cc[n+](Cc2ccccc2F)cc1)c1cc2ccccc2oc1=O.[Cl-] | < 150 | 1.57 | 6.07 | > 25 µg/mL | 6.27
COc1cccc2cc(C(=O)/C=C/c3cc[n+](Cc4ccccc4Cl)cc3)c(=O)oc12.[Cl-] | < 150 | 272 | 6.90 | > 25 µg/mL | 9.34
COc1cccc2cc(C(=O)/C=C/c3cc[n+](Cc4ccc(CCl)cc4)cc3)c(=O)oc12.[Cl-] | < 150 | 9.4 | 4.82 | > 25 µg/mL | 5.80
COc1cccc2cc(C(=O)/C=C/c3cc[n+](Cc4cccc(Cl)c4Cl)cc3)c(=O)oc12.[Cl-] | < 150 | 57 | 5.17 | > 25 µg/mL | 6.92
COc1cccc2cc(C(=O)/C=C/c3cc[n+](Cc4cccc(F)c4)cc3)c(=O)oc12.[Cl-] | < 150 | 4470 | 5.68 | > 25 µg/mL | 9.33
COc1ccc(C[n+]2ccc(/C=C/C(=O)c3cc4cccc(OC)c4oc3=O)cc2)cc1.[Cl-] | < 150 | 0.7 | 6.01 | > 25 µg/mL | 5.83
